Experimental data reported in ChEMBL document CHEMBL3091318, “Potent and broad-spectrum antibacterial activity of indole-based bisamidine antibiotics: synthesis and SAR of novel analogs of MBX 1066 and MBX 1090” (2013).
In brackets after ≈: the same amount, converted by molar mass.

Legend:
Assay type in all cases: functional
Escherichia coli [1] = experiment: Antimicrobial activity against TolC efflux-deficient Escherichia coli K-12 after 16 to 20 hrs by broth microdilution method
Summary of the method: (§1)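 CLSI broth microdilution. Log-phase cultures grown in cation-adjusted Mueller–Hinton broth and seeded at 1×10^5 CFU/mL. Plates incubated at 37 °C with shaking for 16–20 h. DMSO stocks of compound were diluted into medium to 1% DMSO final. Growth was read as OD600. MIC (μg/ml) is the lowest concentration with no apparent growth, averaged over at least 3 assays.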

Escherichia coli [2] = experiment: Antimicrobial activity against efflux pump-positive Escherichia coli K-12 after 16 to 20 hrs by broth microdilution method; summary of the method: as §1
Pseudomonas aeruginosa [3] = experiment: Antimicrobial activity against efflux pump mexAB-oprM-deficient Pseudomonas aeruginosa PAO1 after 16 to 20 hrs by broth microdilution method; summary of the method: as §1
Enterococcus faecalis [4] = experiment: Antimicrobial activity vancomycin-resistant Enterococcus faecalis ATCC 51575 after 16 to 20 hrs by broth microdilution method
Summary of the method: (§2)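 CLSI broth microdilution. Log-phase cultures in cation-adjusted Mueller–Hinton broth were seeded at 1×10^5 CFU/mL and incubated at 37 °C with shaking for 16–20 h. Compounds were diluted from DMSO stocks to a final 1% DMSO. Growth was read as OD600, and MIC was taken as the lowest concentration with no apparent growth. At least 3 runs were done, and the average MIC is reported in μg/ml.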

Staphylococcus aureus [5] = experiment: Antimicrobial activity against Staphylococcus aureus ATCC 25923 after 16 to 20 hrs by broth microdilution method; summary of the method: as §2
Staphylococcus aureus [6] = experiment: Antimicrobial activity methicillin-resistant against Staphylococcus aureus clinical isolate 1094 after 16 to 20 hrs by broth microdilution method
Enterococcus faecalis [7] = experiment: Antimicrobial activity Enterococcus faecalis ATCC 29212 after 16 to 20 hrs by broth microdilution method; summary of the method: as §1
Bacillus anthracis = experiment: Antimicrobial activity against Bacillus anthracis Sterne after 16 to 20 hrs by broth microdilution method; summary of the method: as §2
Pseudomonas aeruginosa [8] = experiment: Antimicrobial activity against efflux pump-positive Pseudomonas aeruginosa PAO1 ATCC BAA-47 after 16 to 20 hrs by broth microdilution method; summary of the method: as §1
Acinetobacter baumannii = experiment: Antimicrobial activity against Acinetobacter baumannii ATCC 19606 after 16 to 20 hrs by broth microdilution method; summary of the method: as §1
Klebsiella pneumoniae = experiment: Antimicrobial activity against Klebsiella pneumoniae ATCC 13882 after 16 to 20 hrs by broth microdilution method; summary of the method: as §1
Haemophilus influenzae = experiment: Antimicrobial activity against Haemophilus influenzae ATCC 10211 after 16 to 20 hrs by broth microdilution method
Summary of the method: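 Broth microdilution per CLSI in Haemophilus Test Medium at 37 °C under 5% CO₂ for 16–20 h, seeded at 1×10^5 CFU/mL. Compound was added from DMSO stocks to 1% DMSO final. Growth was read as OD600. MIC (μg/ml) is the lowest concentration without apparent growth, averaged from at least 3 runs.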

SMILES	MIC (Escherichia coli [1])	MIC (Escherichia coli [2])	MIC (Pseudomonas aeruginosa [3])	MIC (Enterococcus faecalis [4])	MIC (Staphylococcus aureus [5])	MIC (Staphylococcus aureus [6])	MIC (Enterococcus faecalis [7])	MIC (Bacillus anthracis)	MIC (Pseudomonas aeruginosa [8])	MIC (Acinetobacter baumannii)	MIC (Klebsiella pneumoniae)	MIC (Haemophilus influenzae)
CC(=O)O.c1cc2cc(-c3ccc(-c4cc5ccc(C6=NCCCN6)cc5[nH]4)s3)[nH]c2cc1C1=NCCCN1	0.31 µg/mL	0.63 µg/mL	1.25 µg/mL	0.16 µg/mL	0.08 µg/mL	0.16 µg/mL	0.16 µg/mL	0.16 µg/mL	5 µg/mL	5 µg/mL	0.63 µg/mL	
CC1(C)CN=C(c2ccc3cc(-c4ccc(-c5cc6ccc(C7=NCC(C)(C)CN7)cc6[nH]5)cc4)[nH]c3c2)NC1.O=C(O)C(F)(F)F	0.63 µg/mL	0.63 µg/mL	40 µg/mL	0.63 µg/mL	0.31 µg/mL	0.31 µg/mL	0.31 µg/mL	0.31 µg/mL	10 µg/mL	> 80 µg/mL	0.63 µg/mL	2.5 µg/mL
CC(=O)O.c1cc2cc(-c3ccc(-c4cc5ccc(C6=NCCN6)cc5[nH]4)nc3)[nH]c2cc1C1=NCCN1	0.63 µg/mL	2.5 µg/mL	> 80 µg/mL	0.31 µg/mL	0.31 µg/mL	0.31 µg/mL	0.31 µg/mL	0.31 µg/mL	> 80 µg/mL	> 80 µg/mL	2.5 µg/mL	
O=C(O)C(F)(F)F.c1cc2cc(CCc3cc4ccc(C5=NCCCN5)cc4[nH]3)[nH]c2cc1C1=NCCCN1	0.31 µg/mL	2.5 µg/mL	10 µg/mL	2.5 µg/mL	0.63 µg/mL	1.25 µg/mL	5 µg/mL	0.63 µg/mL	10 µg/mL	80 µg/mL		
Cl.N/N=C(/N)c1ccc2cc(-c3ccc(-c4cc5ccc(/C(N)=N\N)cc5[nH]4)cc3)[nH]c2c1	0.63 µg/mL	2.5 µg/mL		0.63 µg/mL	0.63 µg/mL	1.25 µg/mL	0.63 µg/mL	0.31 µg/mL	10 µg/mL	> 80 µg/mL	1.25 µg/mL	
O=C(O)c1cn(C2CC2)c2cc(N3CCNCC3)c(F)cc2c1=O [CIPROFLOXACIN]	≤ 0.02 µg/mL	≤ 0.02 µg/mL	≤ 0.02 µg/mL	0.63 µg/mL (≈ 1.9 µM)	0.31 µg/mL (≈ 0.936 µM)		1.25 µg/mL (≈ 3.77 µM)	0.08 µg/mL (≈ 0.241 µM)	0.63 µg/mL (≈ 1.9 µM)	1.25 µg/mL (≈ 3.77 µM)	0.04 µg/mL (≈ 0.121 µM)	10 µg/mL (≈ 30.2 µM)
CC(=O)O.c1cc2cc(-c3cnc(-c4cc5ccc(C6=NCCCN6)cc5[nH]4)cn3)[nH]c2cc1C1=NCCCN1	0.31 µg/mL	2.5 µg/mL	5 µg/mL	0.31 µg/mL	0.31 µg/mL	0.31 µg/mL	0.31 µg/mL	0.16 µg/mL	5 µg/mL	> 80 µg/mL	1.25 µg/mL	
CC(=O)O.c1cc2cc(-c3ccc(-c4cc5ccc(C6=NCCCN6)cc5[nH]4)nc3)[nH]c2cc1C1=NCCCN1	0.16 µg/mL	0.63 µg/mL	2.5 µg/mL	0.16 µg/mL	0.16 µg/mL	0.16 µg/mL	0.63 µg/mL	0.16 µg/mL	2.5 µg/mL	20 µg/mL	5 µg/mL	2.5 µg/mL
O=C(O)C(F)(F)F.OC1CN=C(c2ccc3cc(-c4ccc(-c5cc6ccc(C7=NCC(O)CN7)cc6[nH]5)cc4)[nH]c3c2)NC1 (stereo not drawn)	0.63 µg/mL	1.25 µg/mL	0.31 µg/mL	0.63 µg/mL	0.31 µg/mL	0.31 µg/mL	0.16 µg/mL	0.16 µg/mL	1.25 µg/mL	> 80 µg/mL	0.63 µg/mL	1.25 µg/mL
NCc1ccc2cc(-c3ccc(-c4cc5ccc(CN)cc5[nH]4)cc3)[nH]c2c1.O=C(O)C(F)(F)F	1.25 µg/mL	5 µg/mL	40 µg/mL	1.25 µg/mL	0.63 µg/mL	1.25 µg/mL	1.25 µg/mL	1.25 µg/mL	40 µg/mL	> 80 µg/mL	2.5 µg/mL	
c1cc2cc(CCCCc3cc4ccc(C5=NCCCN5)cc4[nH]3)[nH]c2cc1C1=NCCCN1	0.16 µg/mL (≈ 0.354 µM)	1.25 µg/mL (≈ 2.76 µM)	40 µg/mL (≈ 88.4 µM)	0.31 µg/mL (≈ 0.685 µM)	0.63 µg/mL (≈ 1.39 µM)	1.25 µg/mL (≈ 2.76 µM)	2.5 µg/mL (≈ 5.52 µM)	1.25 µg/mL (≈ 2.76 µM)	40 µg/mL (≈ 88.4 µM)	> 80 µg/mL		
FC1CN=C(c2ccc3cc(-c4ccc(-c5cc6ccc(C7=NCC(F)CN7)cc6[nH]5)cc4)[nH]c3c2)NC1.O=C(O)C(F)(F)F (stereo not drawn)	0.31 µg/mL	0.63 µg/mL	0.31 µg/mL	0.08 µg/mL	0.08 µg/mL	0.16 µg/mL	0.16 µg/mL	0.08 µg/mL	1.25 µg/mL	40 µg/mL	0.31 µg/mL	
CCOC(=N)c1ccc2cc(-c3ccc(-c4cc5ccc(C(=N)OCC)cc5[nH]4)cc3)[nH]c2c1.Cl			> 80 µg/mL	10 µg/mL	0.63 µg/mL	5 µg/mL	2.5 µg/mL	2.5 µg/mL	> 80 µg/mL		> 80 µg/mL	
O=C(O)C(F)(F)F.c1cc2cc(-c3ccc(-c4cc5ccc(C6=NCCN6)cc5[nH]4)o3)[nH]c2cc1C1=NCCN1	0.63 µg/mL	20 µg/mL	> 80 µg/mL	> 80 µg/mL	40 µg/mL	40 µg/mL	> 80 µg/mL	5 µg/mL	> 80 µg/mL	> 80 µg/mL	> 80 µg/mL	
c1cc2cc(CCCc3cc4ccc(C5=NCCCN5)cc4[nH]3)[nH]c2cc1C1=NCCCN1	1.25 µg/mL (≈ 2.85 µM)	80 µg/mL (≈ 182 µM)	> 80 µg/mL	0.63 µg/mL (≈ 1.44 µM)	20 µg/mL (≈ 45.6 µM)	20 µg/mL (≈ 45.6 µM)	80 µg/mL (≈ 182 µM)	20 µg/mL (≈ 45.6 µM)	> 80 µg/mL	> 80 µg/mL		
N/C(=N\O)c1ccc2cc(-c3ccc(-c4cc5ccc(/C(N)=N\O)cc5[nH]4)cc3)[nH]c2c1	0.63 µg/mL (≈ 1.48 µM)	> 80 µg/mL	> 80 µg/mL	1.25 µg/mL (≈ 2.94 µM)	0.31 µg/mL (≈ 0.73 µM)	1.25 µg/mL (≈ 2.94 µM)	2.5 µg/mL (≈ 5.89 µM)	0.16 µg/mL (≈ 0.377 µM)	> 80 µg/mL		> 80 µg/mL	
CC1CN=C(c2ccc3cc(-c4ccc(-c5cc6ccc(C7=NCC(C)CN7)cc6[nH]5)cc4)[nH]c3c2)NC1.O=C(O)C(F)(F)F (stereo not drawn)	0.16 µg/mL	0.31 µg/mL	0.63 µg/mL	0.08 µg/mL	0.08 µg/mL	0.08 µg/mL	0.16 µg/mL	0.08 µg/mL	0.63 µg/mL	40 µg/mL	0.31 µg/mL	1.25 µg/mL
NC(=O)c1ccc2cc(-c3ccc(-c4cc5ccc(C(N)=O)cc5[nH]4)cc3)[nH]c2c1	5 µg/mL (≈ 12.7 µM)	> 80 µg/mL	> 80 µg/mL	> 80 µg/mL	2.5 µg/mL (≈ 6.34 µM)	> 80 µg/mL	10 µg/mL (≈ 25.4 µM)	> 80 µg/mL	> 80 µg/mL	> 80 µg/mL	> 80 µg/mL	
O=C(O)C(F)(F)F.c1cc2cc(-c3ccc(-c4cc5ccc(C6=NCCN6)cc5[nH]4)s3)[nH]c2cc1C1=NCCN1	0.31 µg/mL	0.63 µg/mL	1.25 µg/mL	1.25 µg/mL	0.16 µg/mL	0.31 µg/mL	1.25 µg/mL	0.16 µg/mL	10 µg/mL	10 µg/mL	0.63 µg/mL	0.63 µg/mL
CC(=O)O.c1cc2cc(-c3cnc(-c4cc5ccc(C6=NCCN6)cc5[nH]4)cn3)[nH]c2cc1C1=NCCN1	0.63 µg/mL	20 µg/mL	> 80 µg/mL	10 µg/mL	5 µg/mL	5 µg/mL	20 µg/mL	2.5 µg/mL	> 80 µg/mL	> 80 µg/mL	10 µg/mL	
Cl.N=C(N)c1ccc2cc(-c3ccc(-c4cc5ccc(C(=N)N)cc5[nH]4)cc3)[nH]c2c1	0.16 µg/mL	0.63 µg/mL		0.16 µg/mL	0.16 µg/mL	0.31 µg/mL	0.04 µg/mL	0.08 µg/mL	10 µg/mL	40 µg/mL	0.63 µg/mL	
COC1CN=C(c2ccc3cc(-c4ccc(-c5cc6ccc(C7=NCC(OC)CN7)cc6[nH]5)cc4)[nH]c3c2)NC1.O=C(O)C(F)(F)F (stereo not drawn)	0.31 µg/mL	5 µg/mL	2.5 µg/mL	0.16 µg/mL	0.16 µg/mL	0.16 µg/mL	0.16 µg/mL	0.16 µg/mL	5 µg/mL	> 80 µg/mL	0.63 µg/mL	
